Laboratory results from ChEMBL document CHEMBL5724801, “EUbOPEN Chemogenomics Library - Multiplex” (2024).
Where “and” joins values, the source holds several entries; their conditions need not be identical. Equal entries are not always repeated.

The compounds below were run on U2OS (assay: Multiplex assay against U2OS). Details: human, 12 h, 1 µM, compound concentration 1 uM.
Type: toxicity, cell-based
Procedure, shortened: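 Values for tubulin, mitochondrial-mass and membrane-permeability phenotypes are per cents of cells with healthy nuclei. These cells were identified by CellPathfinder machine-learning gating of live cells that had been stained at seeding with Hoechst33342, BioTracker Green Microtubule Cytoskeleton Dye, MitoTracker Red and Annexin V Alexa Fluor 680 and imaged on a CQ1 microscope at 37°C and 5% CO2 after compound addition. The gating first set Hoechst high-intensity objects apart from normal cells, then split normal cells into healthy, pyknosed or fragmented nuclei, and pyknosed cells into mitotic or apoptotic.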

Structure (SMILES)	Population Apoptotic (%)	Population Fragmented Nuclei (%)	Population Healthy Nuclei (%)	Population Hoechst High Intensity Objects (%)	Population Membrane Permeable-Phenotype (%)	Population Mitochondria Different-Phenotype (%)	Population Mitotic Cells (%)	Population Normal (%)	Population Pyknosed Nuclei (%)	Population Tubulin-Different-Phenotype (%)
CN1CCN(c2ccc(Nc3c4ccccc4nc4ccccc34)cc2)CC1.Cl.Cl.O	100% and 87%	25% and 23%	65% and 69%	0	19% and 14%	7% and 13%	0% and 12%	99% and 100%	8% and 7%	17% and 13%
Cc1cc(NC(=O)c2cccc(NC(=O)/C=C/CN(C)C)c2)ccc1Nc1nccc(-c2cccnc2)n1	27.59% and 30.56%	1.96% and 1.23%	90.93% and 76.69%	0	0.54% and 4%	0% and 11.2%	72.41% and 69.44%	100%	–	1.35% and 1.6%

Same assay, conditions: human, 12 h, 1 µM, compound concentration 1 uM

Structure (SMILES)	Total Cell Count
CN1CCN(c2ccc(Nc3c4ccccc4nc4ccccc34)cc2)CC1.Cl.Cl.O	193 and 107
Cc1cc(NC(=O)c2cccc(NC(=O)/C=C/CN(C)C)c2)ccc1Nc1nccc(-c2cccnc2)n1	408 and 163

Same assay, conditions: human, 12 h, 10 µM, compound concentration 10 uM

Structure (SMILES)	Population Apoptotic (%)	Population Fragmented Nuclei (%)	Population Healthy Nuclei (%)	Population Hoechst High Intensity Objects (%)	Population Membrane Permeable-Phenotype (%)	Population Mitochondria Different-Phenotype (%)	Population Mitotic Cells (%)	Population Normal (%)	Population Pyknosed Nuclei (%)	Population Tubulin-Different-Phenotype (%)
CN1CCN(c2ccc(Nc3c4ccccc4nc4ccccc34)cc2)CC1.Cl.Cl.O	93% and 100%	54% and 62%	38% and 31%	0% and 2%	65% and 70%	95% and 100%	6% and 0%	99% and 97%	7% and 6%	82% and 85%
Cc1cc(NC(=O)c2cccc(NC(=O)/C=C/CN(C)C)c2)ccc1Nc1nccc(-c2cccnc2)n1	30.59% and 26%	2.2% and 3.08%	71.07% and 58.46%	0%	61.06% and 84.21%	–	69.41% and 74%	100%	26.73% and 38.46%	71.68% and 55.26%

Same assay, conditions: human, 12 h, 10 µM, compound concentration 10 uM

Structure (SMILES)	Total Cell Count
CN1CCN(c2ccc(Nc3c4ccccc4nc4ccccc34)cc2)CC1.Cl.Cl.O	213 and 132
Cc1cc(NC(=O)c2cccc(NC(=O)/C=C/CN(C)C)c2)ccc1Nc1nccc(-c2cccnc2)n1	318 and 130

Same assay, conditions: human, 24 h, 1 µM, compound concentration 1 uM

Structure (SMILES)	Population Apoptotic (%)	Population Fragmented Nuclei (%)	Population Healthy Nuclei (%)	Population Hoechst High Intensity Objects (%)	Population Membrane Permeable-Phenotype (%)	Population Mitochondria Different-Phenotype (%)	Population Mitotic Cells (%)	Population Normal (%)	Population Pyknosed Nuclei (%)	Population Tubulin-Different-Phenotype (%)
CN1CCN(c2ccc(Nc3c4ccccc4nc4ccccc34)cc2)CC1.Cl.Cl.O	92% and 100%	28% and 29%	64% and 60%	1% and 4%	10% and 5%	6% and 12%	7% and 0%	98% and 95%	6% and 10%	7% and 6%
Cc1cc(NC(=O)c2cccc(NC(=O)/C=C/CN(C)C)c2)ccc1Nc1nccc(-c2cccnc2)n1	35.71% and 38.71%	1.26% and 5.24%	91.2% and 80%	0%	0.79% and 4.17%	–	64.29% and 61.29%	100%	7.54% and 14.76%	0.79% and 1.19%

Same assay, conditions: human, 24 h, 1 µM, compound concentration 1 uM

Structure (SMILES)	Total Cell Count
CN1CCN(c2ccc(Nc3c4ccccc4nc4ccccc34)cc2)CC1.Cl.Cl.O	200 and 124
Cc1cc(NC(=O)c2cccc(NC(=O)/C=C/CN(C)C)c2)ccc1Nc1nccc(-c2cccnc2)n1	557 and 210

Same assay, conditions: human, 24 h, 10 µM, compound concentration 10 uM

Structure (SMILES)	Population Apoptotic (%)	Population Fragmented Nuclei (%)	Population Healthy Nuclei (%)	Population Hoechst High Intensity Objects (%)	Population Membrane Permeable-Phenotype (%)	Population Mitochondria Different-Phenotype (%)	Population Mitotic Cells (%)	Population Normal (%)	Population Pyknosed Nuclei (%)	Population Tubulin-Different-Phenotype (%)
CN1CCN(c2ccc(Nc3c4ccccc4nc4ccccc34)cc2)CC1.Cl.Cl.O	100% and 90%	46% and 69%	42% and 23%	4% and 10%	85% and 96%	96% and 100%	0% and 10%	95% and 89%	11% and 7%	90% and 100%
Cc1cc(NC(=O)c2cccc(NC(=O)/C=C/CN(C)C)c2)ccc1Nc1nccc(-c2cccnc2)n1	56.85% and 76.53%	2.51% and 3.51%	–	0.31% and 0%	25.44% and 41.67%	21.93% and 41.67%	43.15% and 23.47%	99.69% and 100%	61.76% and 85.96%	54.39% and 58.33%

Same assay, conditions: human, 24 h, 10 µM, compound concentration 10 uM

Structure (SMILES)	Total Cell Count
CN1CCN(c2ccc(Nc3c4ccccc4nc4ccccc34)cc2)CC1.Cl.Cl.O	205 and 148
Cc1cc(NC(=O)c2cccc(NC(=O)/C=C/CN(C)C)c2)ccc1Nc1nccc(-c2cccnc2)n1	320 and 114

Same assay, conditions: human, 48 h, 1 µM, compound concentration 1 uM

Structure (SMILES)	Population Apoptotic (%)	Population Fragmented Nuclei (%)	Population Healthy Nuclei (%)	Population Hoechst High Intensity Objects (%)	Population Mitochondria Different-Phenotype (%)	Population Mitotic Cells (%)	Population Normal (%)	Population Pyknosed Nuclei (%)	Population Tubulin-Different-Phenotype (%)	Total Cell Count
CN1CCN(c2ccc(Nc3c4ccccc4nc4ccccc34)cc2)CC1.Cl.Cl.O	87% and 100%	36% and 40%	52% and 47%	4% and 5%	4% and 7%	12% and 0%	95% and 94%	10% and 12%	3% and 9%	231 and 147
Cc1cc(NC(=O)c2cccc(NC(=O)/C=C/CN(C)C)c2)ccc1Nc1nccc(-c2cccnc2)n1	41.94% and 59.02%	4.41% and 6.54%	86.07% and 73.53%	0% and 0.33%	0% and 7.56%	58.06% and 40.98%	100% and 99.67%	9.53% and 19.93%	1.67% and 0.89%	–

Same assay, conditions: human, 48 h, 1 µM, compound concentration 1 uM

Structure (SMILES)	Population Membrane Permeable-Phenotype (%)
Cc1cc(NC(=O)c2cccc(NC(=O)/C=C/CN(C)C)c2)ccc1Nc1nccc(-c2cccnc2)n1	0.6% and 3.11%

Same assay, conditions: human, 48 h, 10 µM, compound concentration 10 uM

Structure (SMILES)	Population Apoptotic (%)	Population Fragmented Nuclei (%)	Population Healthy Nuclei (%)	Population Hoechst High Intensity Objects (%)	Population Membrane Permeable-Phenotype (%)	Population Mitochondria Different-Phenotype (%)	Population Mitotic Cells (%)	Population Normal (%)	Population Tubulin-Different-Phenotype (%)	Total Cell Count
CN1CCN(c2ccc(Nc3c4ccccc4nc4ccccc34)cc2)CC1.Cl.Cl.O	96% and 100%	53% and 76%	30% and 19%	18% and 15%	91% and 100%	90% and 96%	3% and 0%	81% and 84%	93% and 100%	243 and 173
Cc1cc(NC(=O)c2cccc(NC(=O)/C=C/CN(C)C)c2)ccc1Nc1nccc(-c2cccnc2)n1	92.36% and 96.04%	3.57% and 4%	7.14% and 15.2%	0%	–	–	7.64% and 3.96%	100%	–	308 and 125

Same assay, conditions: human, 48 h, 10 µM, compound concentration 10 uM

Structure (SMILES)	Population Pyknosed Nuclei (%)
Cc1cc(NC(=O)c2cccc(NC(=O)/C=C/CN(C)C)c2)ccc1Nc1nccc(-c2cccnc2)n1	89.29% and 80.8%
